Measurements taken from ChEMBL document CHEMBL2176891, “Structural investigation of anti-Trypanosoma cruzi 2-iminothiazolidin-4-ones allows the identification of agents with efficacy in infected mice” (J Med Chem, 2012).
Activity calls are given as the source filed them. The rule behind the calls is not given here.

Experiments:
Trypanosoma cruzi [1] = assay: Antitrypanosomal activity against trypomastigotes of Trypanosoma cruzi Y infected in LLC-MK2 cells assessed as parasite motility after 24 hrs; assay type: functional, organism-based; conditions: LLC-MK2, 24 h
Procedure, shortened: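 Y strain bloodstream trypomastigotes taken from LLC-MK2 culture supernatant, 4 × 10⁵ cells/well. Five compound concentrations (DMSO), triplicate, 24 h at 37 °C, 5% CO₂. Viable parasites judged by motility in a Neubauer chamber. Inhibition calculated relative to untreated culture; IC50 by nonlinear regression.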

[2] = Cytotoxicity against BALB/c mouse splenocytes assessed as highest nontoxic concentration by measuring [3H]-thymidine incorporation after 24 hrs by beta-radiation counting; assay type: cell-based, Splenocyte; conditions: mouse, splenocytes, read-out: Activity
Procedure, shortened: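 BALB/c splenocytes, 5 × 10⁶ cells/well in RPMI-1640 with 10% FBS. Compound in DMSO at 1.0, 10 and 100 μg/mL or more, triplicate; untreated and saponin controls. 24 h at 37 °C, 5% CO₂. 1.0 μCi ³H-thymidine added, incorporation read by β-counting as % of untreated. Highest nontoxic concentration estimated.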

[3] = biological target: Cruzipain (Trypanosoma cruzi) (UniProt P25779); assay: Inhibition of Trypanosoma cruzi recombinant cruzain using Z-FR-AMC as substrate at 20 uM preincubated for 10 mins before substrate addition
Cruzipain (Trypanosoma cruzi), sequence (P25779 123-467 limits assumed): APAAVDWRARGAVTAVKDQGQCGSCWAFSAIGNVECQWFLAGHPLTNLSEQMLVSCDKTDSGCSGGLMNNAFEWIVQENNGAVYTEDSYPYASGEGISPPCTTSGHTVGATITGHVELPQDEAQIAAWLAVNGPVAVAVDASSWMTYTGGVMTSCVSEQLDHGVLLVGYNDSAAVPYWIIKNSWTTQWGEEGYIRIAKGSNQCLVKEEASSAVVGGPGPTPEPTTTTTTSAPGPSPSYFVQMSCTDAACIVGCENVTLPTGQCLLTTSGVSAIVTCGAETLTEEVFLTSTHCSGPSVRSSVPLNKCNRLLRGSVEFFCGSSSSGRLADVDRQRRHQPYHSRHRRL

Trypanosoma cruzi [4] = assay: Antitrypanosomal activity against epimastigotes of Trypanosoma cruzi Y in axenic culture assessed as parasite motility after 11 days; conditions: 264 h
Trypanosoma cruzi [5] = assay: Antitrypanosomal activity against trypomastigotes of Trypanosoma cruzi Y infected in mouse peritoneal macrophages assessed as reduction of intracellular parasite level at 10 uM after 4 days; assay type: functional, organism-based
Procedure, shortened: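 Peritoneal exudate macrophages, 2 × 10⁵/well on coverslips, infected with Y strain trypomastigotes at 10 parasites per macrophage for 2 h, then washed. Compound in DMSO added for 6 h, medium replaced, culture continued 4 days. After methanol fixation and Giemsa staining, 100 cells per slide counted for % infected macrophages and amastigotes per cell. IC50 based on % infected cells versus untreated.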

[6] = biological target: Cruzipain (Trypanosoma cruzi) (UniProt P25779); assay: Inhibition of Trypanosoma cruzi recombinant cruzain using Z-FR-AMC as substrate at 100 uM preincubated for 10 mins before substrate addition
Procedure, shortened: (§1)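 Recombinant cruzain preincubated 10 min at room temperature with compound (DMSO) in phosphate buffer containing EDTA, 100 mM NaCl and DTT. Z-FR-AMC then added; final 0.5 nM enzyme and 2 μM substrate. Fluorescence read at 1, 5 and 10 min; % inhibition versus no-inhibitor control. Single-point values are triplicate means; IC50 by nonlinear regression from multiple concentrations. Some runs used 0.01% Triton X-100.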

Cathepsin S = Cathepsin S (Homo sapiens, UniProt P25774); assay: Inhibition of recombinant cathepsin S using ZFR-pNA as substrate preincubated for 45 mins
Cathepsin S, sequence (P25774 whole entry): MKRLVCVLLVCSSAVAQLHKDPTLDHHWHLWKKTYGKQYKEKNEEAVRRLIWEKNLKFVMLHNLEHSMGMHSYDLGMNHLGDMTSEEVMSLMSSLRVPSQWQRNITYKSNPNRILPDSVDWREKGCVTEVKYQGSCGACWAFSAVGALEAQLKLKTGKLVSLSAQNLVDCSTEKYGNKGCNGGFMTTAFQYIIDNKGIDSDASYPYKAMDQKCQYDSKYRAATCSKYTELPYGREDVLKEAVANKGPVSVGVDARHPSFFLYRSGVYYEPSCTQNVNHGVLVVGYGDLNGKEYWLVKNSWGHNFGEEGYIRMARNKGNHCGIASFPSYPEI
Procedure, shortened: (§2)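 Recombinant cathepsin L or S activated with 1 mM DTT in 0.1 M acetate pH 5.5. Preincubated 45 min at room temperature with compound in phosphate buffer with 0.1% BSA, 1 mM EDTA and 0.001% Tween. Z-FR-pNA added, reaction 5 min; final 30 nM enzyme and 5.0 μM substrate. Triplicate runs; IC50 from at least seven concentrations.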

Procathepsin L [7] = biological target: T1, Procathepsin L (Homo sapiens, UniProt P07711); assay: Inhibition of recombinant cathepsin L using ZFR-pNA as substrate at 100 uM preincubated for 45 mins; procedure, shortened: as §2
Target sequence in this assay (P07711 114-333 limits assumed): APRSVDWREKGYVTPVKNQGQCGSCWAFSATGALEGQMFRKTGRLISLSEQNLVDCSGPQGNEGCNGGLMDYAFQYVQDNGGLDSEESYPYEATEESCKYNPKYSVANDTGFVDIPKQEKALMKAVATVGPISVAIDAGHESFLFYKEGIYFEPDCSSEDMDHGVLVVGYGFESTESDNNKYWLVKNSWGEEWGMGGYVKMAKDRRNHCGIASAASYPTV

Cruzipain = Cruzipain (Trypanosoma cruzi, UniProt P25779); assay: Inhibition of Trypanosoma cruzi recombinant cruzain using Z-FR-AMC as substrate preincubated for 10 mins before substrate addition; procedure, shortened: as §1
Cruzipain, sequence (P25779 whole entry): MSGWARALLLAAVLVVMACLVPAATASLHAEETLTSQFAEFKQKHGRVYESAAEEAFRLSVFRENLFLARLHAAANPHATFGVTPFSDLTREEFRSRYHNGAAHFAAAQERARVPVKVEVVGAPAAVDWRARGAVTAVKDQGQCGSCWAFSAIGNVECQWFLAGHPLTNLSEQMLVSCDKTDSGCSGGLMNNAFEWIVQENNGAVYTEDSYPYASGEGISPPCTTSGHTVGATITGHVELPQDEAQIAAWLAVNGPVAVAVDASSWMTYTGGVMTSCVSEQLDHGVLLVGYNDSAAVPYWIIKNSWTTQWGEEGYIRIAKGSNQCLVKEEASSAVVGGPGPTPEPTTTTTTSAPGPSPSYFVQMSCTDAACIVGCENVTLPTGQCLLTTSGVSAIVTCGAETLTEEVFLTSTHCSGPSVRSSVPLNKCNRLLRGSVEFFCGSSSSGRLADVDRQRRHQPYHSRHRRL

Procathepsin L [8] = biological target: T1, Procathepsin L; assay: Inhibition of recombinant cathepsin L using ZFR-pNA as substrate preincubated for 45 mins; procedure, shortened: as §2
Target sequence in this assay (P07711 whole entry): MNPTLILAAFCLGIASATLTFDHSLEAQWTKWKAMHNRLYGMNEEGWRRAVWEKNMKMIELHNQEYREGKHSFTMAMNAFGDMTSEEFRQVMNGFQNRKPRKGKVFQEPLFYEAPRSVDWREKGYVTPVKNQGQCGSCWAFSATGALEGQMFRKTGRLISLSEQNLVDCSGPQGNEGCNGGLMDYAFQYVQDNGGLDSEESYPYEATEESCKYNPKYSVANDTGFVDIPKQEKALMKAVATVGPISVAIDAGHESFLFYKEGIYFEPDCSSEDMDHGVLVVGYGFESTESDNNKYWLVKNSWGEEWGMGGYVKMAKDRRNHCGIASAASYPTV

Trypanosoma cruzi [9] = assay: Inhibition of trypomastigotes of Trypanosoma cruzi Y invasion to mouse peritoneal macrophages at 50 uM […]; assay type: functional, organism-based
[10] = Solubility of the compound in 0.1 M sodium acetate pH 5.5; assay type: physicochemical; conditions: buffer
[11] = biological target: Cruzipain (Trypanosoma cruzi) (UniProt P25779); assay: Inhibition of Trypanosoma cruzi recombinant cruzain using Z-FR-AMC as substrate at 20 uM preincubated for 10 mins before substrate addition in presence of 0.01% of Triton X-100; procedure, shortened: as §1

Structure (SMILES)	IC50 (Trypanosoma cruzi [1]) [µM]	MNTC at 24 h [2] [µg/mL]	inhibition [3]	IC50 (Trypanosoma cruzi [4]) [µM]	other results
COc1ccc(-c2csc(N/N=C(\C)COc3ccccc3)n2)cc1	17.8	100	inactive	14.9	
C/C(COc1ccccc1)=N\Nc1nc(-c2ccc(F)cc2)cs1	11.5	> 100	inactive	41.3	
C/C(COc1ccccc1)=N\Nc1nc(-c2ccc(Cl)cc2)cs1		100	13%	57.1	
C/C(COc1ccccc1)=N\Nc1nc(-c2ccc(Br)cc2)cs1		100	25%	49.8	
C/C(COc1ccccc1)=N\Nc1nc(-c2ccc([N+](=O)[O-])cc2)cs1	5.7	100	inactive	1.9	Activity (Trypanosoma cruzi [5]): Active
C/C(COc1ccccc1)=N\Nc1nc(-c2cccc([N+](=O)[O-])c2)cs1	3.8	100	inactive	4	
C/C(COc1ccccc1)=N\Nc1nc(-c2ccc(Cl)c(Cl)c2)cs1	17	25	20%	19	
C/C(COc1ccccc1)=N\Nc1nc(-c2ccc(Cl)cc2Cl)cs1	17	< 1	40%	42.2	
C/C(COc1ccccc1)=N\Nc1nc(-c2ccc(Cl)c(Cl)c2Cl)cs1		> 1	inactive		
C/C(COc1ccccc1)=N\Nc1nc(-c2ccc(C(C)(C)C)cc2)cs1		50	inactive		
C/C(COc1ccccc1)=N\Nc1nc(-c2ccc3ccccc3c2)cs1	36.4	> 100	inactive	83	
C/C(COc1ccccc1)=N\Nc1nc(-c2ccco2)cs1	17.7	> 100			inhibition [6]: 4.7%
C/C(COc1ccccc1)=N\Nc1nc(-c2cccs2)cs1	37.6	50		16.6	inhibition [6]: 30%
C/C(COc1ccccc1)=N\N=c1\scc(-c2ccccc2)n1C	175	10	inactive	25.6	
C/C(COc1ccccc1)=N\N=c1\scc(-c2ccccc2)n1-c1ccccc1	61.1	> 100	inactive	2.6	
C/C(COc1ccccc1)=N\N=C1\SCC(=O)N1c1ccccc1	18	> 100	66%	25.8	IC50 (Cathepsin S): > 100 µM; inhibition (Procathepsin L [7]): 0%; IC50 (Cruzipain; read-out: IC50): 10.2 µM; IC50 (Procathepsin L [8]): > 100 µM
C/C(COc1ccccc1)=N\Nc1nc(-c2ccccn2)cs1	34.8	100	inactive	11.8	
C/C(COc1ccccc1)=N\Nc1nc(-c2cccnc2)cs1	12.3	100	inactive	20.5	
C/C(COc1ccccc1)=N\Nc1nc(-c2ccncc2)cs1	3.9	100		4	Activity (Trypanosoma cruzi [5]): inactive; inhibition (Trypanosoma cruzi [9]): inactive; inhibition [6]: 13.3%
C/C(COc1ccccc1)=N\Nc1nc(-c2ccc(C)cc2)cs1	49.7	100	inactive	67	

Structure (SMILES)	IC50 (Trypanosoma cruzi [1]) [µM]	MNTC at 24 h [2] [µg/mL]	inhibition [3]	IC50 (Trypanosoma cruzi [4]) [µM]	other results
C/C(COc1ccccc1)=N\N=C1\SCC(=O)N1C		> 100	0%		IC50 (Cruzipain): ND(Insoluble)
C[C@@H]1[C@H](O)[C@@H](C)/C=C/C=C/C=C/C=C/C=C/C=C/C=C/[C@H](O[C@@H]2O[C@H](C)[C@@H](O)[C@H](N)[C@@H]2O)C[C@@H]2O[C@](O)(C[C@@H](O)C[C@@H](O)[C@H](O)CC[C@@H](O)C[C@@H](O)CC(=O)O[C@H]1C)C[C@H](O)[C@H]2C(=O)O					inhibition (Trypanosoma cruzi [9]): Active
C/C(COc1ccccc1)=N\N=C1\SC(c2ccccc2)C(=O)N1C (racemic)	18	> 100	27%	12	IC50 (Cruzipain): ND(Insoluble); solubility [10]: Insoluble
C/C(COc1ccccc1)=N\N=C1\SC(C)C(=O)N1c1ccccc1 (racemic)	29	100	50%	31.8	inhibition (Procathepsin L [7]): 0%; IC50 (Cruzipain; read-out: IC50): 10.8 µM; Activity (Trypanosoma cruzi [5]): Active
CCC1S/C(=N/N=C(\C)COc2ccccc2)N(c2ccccc2)C1=O (racemic)	5.8	100	66%	11.1	IC50 (Cathepsin S): > 100 µM; inhibition (Procathepsin L [7]): 4%; IC50 (Cruzipain; read-out: IC50): 9.5 µM; inhibition [11]: 64%; Activity (Trypanosoma cruzi [5]): Active; IC50 (Procathepsin L [8]): > 100 µM
C/C(COc1ccccc1)=N\N=C1\SC(c2ccccc2)C(=O)N1c1ccccc1 (racemic)	11.1	> 100	43%	15.6	inhibition (Procathepsin L [7]): 15%; IC50 (Cruzipain): ND(Insoluble); solubility [10]: Insoluble
C/C(COc1ccccc1)=N\N=C1\SC(c2ccccc2)C(=S)N1c1ccccc1 (racemic)	11.2	100	72%	4.2	inhibition (Procathepsin L [7]): 89%; IC50 (Cruzipain; read-out: IC50): 7 µM; inhibition [11]: 79%; IC50 (Procathepsin L [8]): 10.8 µM
CCC1S/C(=N/N=C(\C)COc2ccccc2)NC1=S (racemic)	31.5	25	48%	26.1	inhibition (Procathepsin L [7]): 81%; IC50 (Cruzipain; read-out: IC50): 18.7 µM; IC50 (Procathepsin L [8]): 13.8 µM
CCC1S/C(=N/N=C(\C)COc2ccccc2)N(c2ccc(C)cc2)C1=O (racemic)	19.9	100	65%	15	IC50 (Cruzipain; read-out: IC50): 11.8 µM
CCC1S/C(=N/N=C(\C)COc2ccccc2)N(c2ccc(OC)cc2)C1=O (racemic)	9	100	71%	6.8	IC50 (Cruzipain; read-out: IC50): 8.7 µM
CCC1S/C(=N/N=C(\C)COc2ccccc2)N(C2CCCCC2)C1=O (racemic)		> 100	10%		
C/C(COc1ccccc1)=N\N=C1/NC(=O)C(C)S1 (racemic)		> 100	3%		inhibition (Procathepsin L [7]): 0%
CCC1S/C(=N/N=C(\C)COc2ccccc2)NC1=O (racemic)		> 100	5%		inhibition (Procathepsin L [7]): 5%
C/C(COc1ccccc1)=N\N=C1/NC(=O)C(C(C)C)S1 (racemic)	16.8	> 100	60.8%	12.2	inhibition (Procathepsin L [7]): 11%; IC50 (Cruzipain; read-out: IC50): 18.9 µM
C/C(COc1ccccc1)=N\N=C1/NC(=O)C(c2ccccc2)S1 (racemic)	18.7	25	63%	34.8	solubility [10]: Insoluble; inhibition [6]: 63%
C/C(COc1ccccc1)=N\N=C1\SC(C)C(=O)N1C (racemic)		25	0%		
CCC1S/C(=N/N=C(\C)COc2ccccc2)N(C)C1=O (racemic)		> 100	50%		IC50 (Cathepsin S): > 100 µM; inhibition (Procathepsin L [7]): 6%; IC50 (Cruzipain; read-out: IC50): 31.9 µM; IC50 (Procathepsin L [8]): > 100 µM
C/C(COc1ccccc1)=N\N=C1\SC(C(C)C)C(=O)N1C (racemic)	10.7	> 100	81%	14	IC50 (Cathepsin S): > 100 µM; inhibition (Procathepsin L [7]): 0%; IC50 (Cruzipain; read-out: IC50): 8 µM; IC50 (Procathepsin L [8]): > 100 µM
CC1CS(=O)(=O)CCN1/N=C/c1ccc([N+](=O)[O-])o1 (stereo not drawn) [NIFURTIMOX]	2.7	1		1.9	
